Reference: PMC6923798 (Bioorganic chemistry, 2018)

How the values were obtained:
Jurkat = experiment: MTT anti-proliferative assay; assay type: cell-based, human; conditions: Homo sapiens, Jurkat, 24 h, read-out: IC50 ± SD, Jurkat
HCT-116 = experiment: NCI in vitro five dose anticancer assay; assay type: cell-based, human
[1] = system: EGFR, p-EGFR, Src and p-Src in K562 cells; experiment: Western blot analysis in K562 cells; assay type: cell-based, human; conditions: K562 cells, 0.2, 0.8, 1.6 μM, 24 h
Procedure, shortened: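 K562 cells incubated 24 h with test compound at 0.2, 0.8 or 1.6 μM, or DMSO. 50 μg protein resolved on 8 or 10% SDS-PAGE and transferred to PVDF. Blocked 1 h in PBS with 3% non-fat milk, 1% BSA, 0.5% Tween-20. Primary antibody overnight, then HRP-IgG 1 h at room temperature. ECL detection on X-ray film.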

[2] = system: full NCI panel of 60 cell lines; experiment: NCI in vitro one dose anticancer assay; assay type: cell-based, human; conditions: 48 h
Procedure, shortened: (§1)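 NCI protocol. Test compound added once at 10−5 M to ~60 human tumour lines from nine subpanels. Incubated 48 h at 37 °C, 5% CO2, 95% air, 100% relative humidity. Endpoint by sulforhodamine B protein staining with spectrophotometric absorbance. Growth of treated cells reported as percent of untreated cells.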

NCI-H23 = experiment: NCI in vitro five dose anticancer assay; assay type: cell-based, human
LOX IMVI = experiment: NCI in vitro five dose anticancer assay; assay type: cell-based, human; conditions: 48 h
NCI/ADR-RES = experiment: NCI in vitro five dose anticancer assay; assay type: cell-based, human; conditions: 48 h
HCC-2998 = experiment: NCI in vitro five dose anticancer assay; assay type: cell-based, human
SW-620 = experiment: NCI in vitro five dose anticancer assay; assay type: cell-based, human
RXF 393 = experiment: NCI in vitro five dose anticancer assay; assay type: cell-based, human
SR = experiment: NCI in vitro five dose anticancer assay; assay type: cell-based, human; conditions: 48 h
PC-3 = experiment: NCI in vitro five dose anticancer assay; assay type: cell-based, human
HS 578T = experiment: NCI in vitro five dose anticancer assay; assay type: cell-based, human; conditions: 48 h
OVCAR-8 = experiment: NCI in vitro five dose anticancer assay; assay type: cell-based, human
K-562 cell line = experiment: NCI in vitro one dose anticancer assay; assay type: cell-based; conditions: Homo sapiens, K562, 48 h, read-out: % growth inhibition
Procedure, shortened: as §1

786–0 = experiment: NCI in vitro five dose anticancer assay; assay type: cell-based, human
NCI-H460 = experiment: NCI in vitro five dose anticancer assay; assay type: cell-based, human
MOLT-4 = experiment: NCI in vitro five dose anticancer assay; assay type: cell-based, human
UACC-62 = experiment: NCI in vitro five dose anticancer assay; assay type: cell-based, human
SF-539 = experiment: NCI in vitro five dose anticancer assay; assay type: cell-based, human
A498 = experiment: NCI in vitro five dose anticancer assay; assay type: cell-based, human
MCF7 = experiment: NCI in vitro five dose anticancer assay; assay type: cell-based, human
NCI-H522 = experiment: NCI in vitro five dose anticancer assay; assay type: cell-based, human
KM12 = experiment: NCI in vitro five dose anticancer assay; assay type: cell-based, human
SK-MEL-2 = experiment: NCI in vitro five dose anticancer assay; assay type: cell-based, human
c-Src = c-Src (Homo sapiens, UniProt P12931); experiment: Src kinase assay; assay type: biochemical
MALME-3M = experiment: NCI in vitro five dose anticancer assay; assay type: cell-based, human; conditions: 48 h
OVCAR-3 = experiment: NCI in vitro five dose anticancer assay; assay type: cell-based, human
T-47D = experiment: NCI in vitro five dose anticancer assay; assay type: cell-based, human; conditions: 48 h
M14 = experiment: NCI in vitro five dose anticancer assay; assay type: cell-based, human
SNB-75 = experiment: NCI in vitro five dose anticancer assay; assay type: cell-based, human
U251 = experiment: NCI in vitro five dose anticancer assay; assay type: cell-based, human

c-Src, sequence (P12931 whole entry): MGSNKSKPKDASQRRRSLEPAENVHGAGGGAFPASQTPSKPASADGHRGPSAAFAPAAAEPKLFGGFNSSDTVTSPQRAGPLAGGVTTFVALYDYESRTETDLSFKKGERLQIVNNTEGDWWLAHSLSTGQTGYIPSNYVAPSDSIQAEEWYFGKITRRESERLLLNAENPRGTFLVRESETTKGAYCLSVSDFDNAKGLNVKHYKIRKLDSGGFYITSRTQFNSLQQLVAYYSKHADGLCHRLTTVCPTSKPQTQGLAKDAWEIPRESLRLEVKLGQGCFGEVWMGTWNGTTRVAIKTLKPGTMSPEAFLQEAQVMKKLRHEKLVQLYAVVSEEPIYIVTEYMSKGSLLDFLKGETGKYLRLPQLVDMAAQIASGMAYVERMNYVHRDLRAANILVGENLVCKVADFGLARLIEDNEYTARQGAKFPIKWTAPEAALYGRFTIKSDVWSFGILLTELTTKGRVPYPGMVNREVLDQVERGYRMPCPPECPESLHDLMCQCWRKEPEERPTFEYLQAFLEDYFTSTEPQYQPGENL

Work on COc1ccc(C=CC(=O)c2ccc(NC(=O)CSc3nnc(-c4cc(OC)c(OC)c(OC)c4)o3)cc2)cc1 [Compound 8v, N-(4-(3-(4-Methoxyphenyl)acryloyl)phenyl)-2-((5-(3,4,5-trimethoxy-phenyl)-1,3,4-oxadiazol-2-yl)thio)acetamide] yielded an IC50 (Jurkat) of 2360 ± 470 nM, a TGI (HCT-116; HCT-116, Colon Cancer, five dose, 48 h, SRB) of 1940 nM and a GI50 (HCT-116; Homo sapiens, HCT-116, 48 h) of 500 nM. For the same compound, the “protein expression levels of p-EGFR, EGFR, p-Src and Src” value [1] was “downregulated”, the “number of cell lines with complete cell death” value ([2]; 10 μM, SRB) was 45 and the inhibition at 10 µM ([2]; Homo sapiens, 60 cell, read-out: Mean growth inhibition %) was 132%. It also gave a GI50 (NCI-H23; Homo sapiens, NCI-H23, 48 h) of 1880 nM, a TGI (NCI-H23; NCI-H23, Non-Small Cell Lung Cancer, five dose, 48 h, SRB) of 3970 nM and a GI50 (LOX IMVI; Homo sapiens) of 320 nM. For the same compound, the TGI (LOX IMVI; Melanoma, five dose, SRB) was 1280 nM, the GI50 (NCI/ADR-RES; Homo sapiens) was 2420 nM and the TGI (NCI/ADR-RES; Ovarian Cancer, five dose, SRB) was 7030 nM. For the same compound, the TGI (HCC-2998; HCC-2998, Colon Cancer, five dose, 48 h, SRB) was 3650 nM, the GI50 (HCC-2998; Homo sapiens, HCC 2998, 48 h) was 1880 nM and the GI50 (SW-620; Homo sapiens, SW-620, 48 h) was 1860 nM. It also gave a TGI (SW-620; SW-620, Colon Cancer, five dose, 48 h, SRB) of 3600 nM, a GI50 (RXF 393; Homo sapiens, RXF 393, 48 h) of 1740 nM and a TGI (RXF 393; RXF 393, Renal Cancer, five dose, 48 h, SRB) of 3540 nM. It also gave a GI50 (SR; Homo sapiens) of 1860 nM, a TGI (SR; Leukemia, five dose, SRB) of 4010 nM and a GI50 (PC-3; Homo sapiens, PC-3, 48 h) of 1750 nM. It also gave a TGI (PC-3; PC-3, Prostate Cancer, five dose, 48 h, SRB) of 3300 nM, a TGI (HS 578T; HS 578T, Breast cancer, five dose, SRB) of 7760 nM and a GI50 (HS 578T; Homo sapiens, Hs-578T) of 2650 nM. For the same compound, the GI50 (OVCAR-8; Homo sapiens, OVCAR-8, 48 h) was 2320 nM, the TGI (OVCAR-8; OVCAR-8, Ovarian Cancer, five dose, 48 h, SRB) was 5730 nM and the inhibition at 10 µM (K-562 cell line) was 35.8 to 152%. The TGI (786–0; 786–0, Renal Cancer, five dose, 48 h, SRB) was 3360 nM, the GI50 (786–0; Homo sapiens, 786-0, 48 h) was 1700 nM and the GI50 (NCI-H460; Homo sapiens, NCI-H460, 48 h) was 2000 nM. It also gave a TGI (NCI-H460; NCI-H460, Non-Small Cell Lung Cancer, five dose, 48 h, SRB) of 3850 nM, a GI50 (MOLT-4; Homo sapiens, MOLT-4, 48 h) of 2050 nM and a TGI (MOLT-4; MOLT-4, Leukemia, five dose, 48 h, SRB) of 5270 nM. It also gave a GI50 (UACC-62; Homo sapiens, UACC-62, 48 h) of 1730 nM, a TGI (UACC-62; UACC-62, Melanoma, five dose, 48 h, SRB) of 3430 nM and a GI50 (SF-539; Homo sapiens, SF-539, 48 h) of 1640 nM. It also gave a TGI (SF-539; SF-539, CNS cancer, five dose, 48 h, SRB) of 3030 nM, a TGI (A498; A498, Renal Cancer, five dose, 48 h, SRB) of 23600 nM and a GI50 (A498; Homo sapiens, A498, 48 h) of 11000 nM. For the same compound, the GI50 (MCF7; Homo sapiens, MCF7, 48 h) was 1270 nM, the TGI (MCF7; MCF7, Breast cancer, five dose, 48 h, SRB) was 3680 nM and the GI50 (NCI-H522; Homo sapiens, NCI-H522, 48 h) was 1550 nM. The TGI (NCI-H522; NCI-H522, Non-Small Cell Lung Cancer, five dose, 48 h, SRB) was 3210 nM, the GI50 (KM12; Homo sapiens, KM12, 48 h) was 1770 nM and the TGI (KM12; KM12, Colon Cancer, five dose, 48 h, SRB) was 3400 nM. The GI50 (SK-MEL-2; Homo sapiens, SK-MEL-2, 48 h) was 1790 nM, the TGI (SK-MEL-2; SK-MEL-2, Melanoma, five dose, 48 h, SRB) was 4820 nM and the IC50 (c-Src) was 960 ± 200 nM. It also gave a GI50 (MALME-3M; Homo sapiens, Malme-3M) of 1680 nM, a TGI (MALME-3M; MALME-3M, Melanoma, five dose, SRB) of 3450 nM and a GI50 (OVCAR-3; Homo sapiens, OVCAR-3, 48 h) of 1780 nM. It also gave a TGI (OVCAR-3; OVCAR-3, Ovarian Cancer, five dose, 48 h, SRB) of 3380 nM, a GI50 (T-47D; Homo sapiens, T47D) of 2050 nM and a TGI (T-47D; T-47D, Breast cancer, five dose, SRB) of 5080 nM. For the same compound, the GI50 (M14; Homo sapiens, M14, 48 h) was 1600 nM, the TGI (M14; M14, Melanoma, five dose, 48 h, SRB) was 3300 nM and the GI50 (SNB-75; Homo sapiens, SNB-75, 48 h) was 1470 nM. The TGI (SNB-75; SNB-75, CNS cancer, five dose, 48 h, SRB) was 3150 nM, the GI50 (U251; Homo sapiens, U-251, 48 h) was 1680 nM and the TGI (U251; U251, CNS cancer, five dose, 48 h, SRB) was 3180 nM.
